Screening results: PubChem BioAssay, several laboratories
Lmaj promast: reduces viability of Leishmania major promastigotes | resazurin fluorescence viability | inhibition, % at 10 µM | hit rate 9% among 200,000 | AID 1063; in the data active = inhibition above about 50%;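 note: promastigotes grown with compound for 44 hours at 28 °C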
Diaphorase act: activates diaphorase or chemically reduces, flagging diaphorase assay artifacts; Diaphorase/resazurin coupled assay, resorufin fluorescence, 16 min; stronger effect = higher value; 1 = vehicle wells, 0 = NADH-free wells; activation factor at 20 µM; hit rate 0.005% among 190,000;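 active = diaphorase activity raised at least twofold by the compound at 20 µM; inactive = activation factor below 2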
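System – purified diaphorase enzyme from Clostridium kluyveri · Input – enzyme 0.07 U/mL final · Also added – final NADH 0.114 mM, resazurin 0.1 mM · Measured by – fluorescence of resorufin, 544 nm excitation, 590 nm emission · Timing – 16 min enzyme reaction, ambient temperature · Measure – resorufin increase flagging diaphorase activators or reducers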
WT yeast gro inh: growth inhibition of WT yeast, mitochondrial fusion screen; inhibition, % at 10 µM; hit rate 2.1% among 190,000; mitochondrial fusion phenotypic screen, WT strain; AID 1362; in the data active = inhibition above about 58%; tested in S. cerevisiae
PMI act hi M6P: activators of human phosphomannose isomerase at near-saturating mannose 6-phosphate; activation factor at 20 µM; P34949; AID 1216; coupled PMI enzyme assay, resazurin fluorescence, 20 min; stronger effect = higher value; 1 = untreated enzyme, 0 = substrate-free blank; hit rate 0.34% among 190,000;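 active = activation factor of 2 or more at 20 µM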
Target sequence (P34949 whole entry, looked up): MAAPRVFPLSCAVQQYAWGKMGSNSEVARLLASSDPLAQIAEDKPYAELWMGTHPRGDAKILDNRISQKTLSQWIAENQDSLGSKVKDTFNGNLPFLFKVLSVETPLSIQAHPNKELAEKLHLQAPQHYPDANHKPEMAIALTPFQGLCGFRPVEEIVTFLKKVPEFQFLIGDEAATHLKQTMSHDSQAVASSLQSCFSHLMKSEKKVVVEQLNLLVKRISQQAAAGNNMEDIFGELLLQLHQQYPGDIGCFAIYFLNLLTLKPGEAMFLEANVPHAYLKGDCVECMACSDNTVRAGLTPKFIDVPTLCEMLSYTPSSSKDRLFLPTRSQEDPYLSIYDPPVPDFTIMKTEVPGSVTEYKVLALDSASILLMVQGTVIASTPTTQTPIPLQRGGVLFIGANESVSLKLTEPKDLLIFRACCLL
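Technique: Diaphorase-driven resazurin-to-resorufin fluorescence, excitation 544, emission 590 nm | Assay system: Human PMI in coupled enzyme assay | Times: Enzyme reaction with compound 20 min at room temperature | Medium: HEPES-buffered pH 7.4 with magnesium and detergent | Reagent: Mannose-6-phosphate 1.0 mM (near-saturating) plus 0.22 mM NADP+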
PMI act: activators of human phosphomannose isomerase. activation factor at 20 µM. purified human PMI, coupled resazurin fluorescence, 20 min; stronger effect = higher value; 1 = vehicle control, 0 substrate-free wells. hit rate 0.005% among 190,000;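 active = activation factor of 2 or more at 20 µM, relative to plate controls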
Numbers without * were called inactive; x = no result shown. Shown are actives, neighbours in structure and some others; about 10% of the full set was active somewhere.

SMILES	Lmaj promast	Diaphorase act	WT yeast gro inh	PMI act hi M6P	PMI act
CCN(CC)CCNC(=O)C(=O)NCC1OCCN1C(=O)c1ccc2c(c1)OCO2 (centres undefined)	54*	1	-1	1.1	1.1
COc1ccccc1/C=C(/C(=O)OCC(N)=O)c1ccccc1	62*	0.9	-5	1.1	1
CCCc1nc2ccccc2n1CCOc1ccccc1	10	1	x	1	1
CCC(CC)NC(=O)/C=C/c1ccccc1Cl	40	0.9	-8	1	1
CCCNc1nc(N)nc(-c2cc(Cl)ccc2OC)n1	-6	0.9	2	0.9	0.9
O=C(CC1SC(=NCc2ccccc2)NC1=O)Nc1ccccc1 (centres undefined)	10	1	-7	1	1
CS(=O)(=O)Nc1cccc2cccnc12	80*	0.7	6	0.8	0.9
O=C(NCCCN1CCOCC1)c1c(F)cccc1F	-4	0.9	4	1	0.9
O=C(CN1CCN(c2ccccc2)CC1)Nc1ccc(Oc2ccccc2)cc1	-1	0.9	60*	1	1
CC(=O)N1CCCC(C(=O)c2ccc3c4c(cccc24)CC3)C1 (centres undefined)	2	0.8	18	0.8	0.9
COc1ccc(/C=N/N2CCOCC2)cc1COc1ccc(Cl)cc1	87*	0.9	19	1	1
O=C(CN1C(=O)NC2(CCc3ccccc3C2)C1=O)Nc1ccc(F)cc1 (centres undefined)	-5	0.9	-5	1	0.9
Cc1ccc(Sc2ncccc2C(=O)O)c(C)c1	-1	0.9	-2	1.1	1
CCOC(=O)c1c2c3c(c(Cl)ccc3[nH]c1=O)C(=O)c1ccccc1-2	19	0.6	-1	2*	1.6
O=C(Nc1ccc(C(=O)N2CCOCC2)cc1)Nc1cccc2ccccc12	11	0.9	4	0.9	1
COc1ccc(NC(=S)N(CCCN2CCCC2)Cc2ccco2)cc1	14	0.9	13	1.1	1.1
O=C(N/N=C/c1ccc([N+](=O)[O-])o1)c1cc(-c2ccncc2)nc2ccccc12	99*	0.6	-9	0.9	1.1
COc1ccc(OCC(=O)NNC(=O)c2cccc(O)c2)cc1	-6	0.9	8	1	1
Cc1c(Cl)ccc2c(C(=O)NCCN3CCCCC3)cc(-c3ccccn3)nc12	79*	1.2	94*	1.1	1.1
O=S(=O)(c1ccc(OCC(O)CN2CCCCC2)cc1)N1CCOCC1 (centres undefined)	15	0.9	-15	0.9	0.9
Cc1nn(-c2ccccc2Cl)c(Cl)c1/C=N/Nc1cccc(C(=O)O)c1	25	1	-14	1.9	1.5
CCCNCc1cc(Br)ccc1OCC(=O)NCCc1ccccc1	52*	0.9	19	1	1
CCC(C)N(C)Cc1cccc(C2(O)CCN(S(=O)(=O)c3ccc(F)cc3)CC2)c1 (centres undefined)	100*	0.8	4	1	1
CC(CCc1ccccc1)NCC(O)COc1ccccc1 (centres undefined)	83*	1	-10	0.9	1
C/C(=N\NC(=O)c1ccn(C)n1)c1cccc(NC(=O)c2ccc(C)s2)c1	-5	0.9	-15	1	1
SMILES	Lmaj promast	Diaphorase act	WT yeast gro inh	PMI act hi M6P	PMI act
Cc1ccc(Cl)cc1N1CCN(S(=O)(=O)N2CCCCC2)CC1	11	0.9	73*	0.8	0.9
O=C1C(Cl)=C(N2CCN(c3ccccc3[N+](=O)[O-])CC2)C(=O)c2ccccc21	100*	0.6	24	1.1	1.2
O=C(Nc1cccc([N+](=O)[O-])c1)c1ccc2c(c1)OCCO2	52*	0.9	-3	1	1.1
Cc1ccc(C(=O)N2CCCCC2C(=O)O)o1 (centres undefined)	-3	0.9	-19	1	0.9
O=C(CN1CCN(c2ccc(F)cc2)CC1)N1CCC(Cc2ccccc2)CC1	88*	0.8	40	0.9	0.8
Cc1csc(SCC(=O)NC(=O)NC2CCCC2)n1	0	1	-2	0.9	0.9
CC(C)C(c1nnnn1Cc1ccc(F)cc1)N1CCN(Cc2ccc3c(c2)OCO3)CC1 (centres undefined)	68*	0.8	-14	0.9	0.9
O=C(C[n+]1ccccc1)N/N=C/c1ccc(F)cc1	-6	0.9	-4	0.8	0.9
Cc1ccc2[nH]c(=O)c(CN(CC3CCCO3)C(=O)c3ccncc3)cc2c1 (centres undefined)	70*	0.8	8	0.9	0.8
N#Cc1ccsc1NC(=O)c1cnccn1	-2	x	1	x	x
CC(=O)c1c(C)[nH]c(C(=O)NCc2cccc(Cl)c2)c1C	-1	0.9	-9	1	1
CC(Cl)C(=O)NC(=O)NC12CC3CC(CC(C3)C1)C2 (centres undefined)	-2	0.9	-8	1.1	1
Cc1ccc(C)c(NC(=O)C2C(c3ccccc3)C2(Cl)Cl)c1 (centres undefined)	42	0.8	10	0.9	0.9
COc1ccc(C2CC(c3cccs3)=Nc3ccccc3S2)cc1 (centres undefined)	64*	0.9	32	0.9	0.9
COCCCNC(=O)c1ccc(Cn2c(=O)c3ccccc3n(CC(=O)NCCc3ccc(OC)c(OC)c3)c2=O)cc1	-1	1	-7	1	1
NS(=O)(=O)c1ccc(NS(=O)(=O)c2ccc(NC(=S)Nc3ccccc3)cc2)cc1	-3	1	0	1	1
Fc1ccc(N2CCN(Cc3ccccn3)CC2)cc1	-2	0.9	-14	1	1.1
Cc1ccc(Nc2ccc(NCc3ccccc3)nn2)cc1C	28	0.9	33	0.9	0.9
COCCCNCCCCOc1ccc(OCc2ccccc2)cc1	99*	0.9	31	1.1	1
CCSc1nnc2ccc(-c3ccco3)nn12	-3	0.8	-2	1.1	1
CCOc1ccc2[nH]c3c(N4CCN(c5ccccn5)CC4)ncnc3c2c1	28	0.9	43	0.9	0.9
Cc1ccc(OCCCOc2cccc3cccnc23)cc1C	2	0.8	36	0.8	0.8
COc1ccc(CNC(=O)COC(=O)c2cnccn2)cc1	0	0.9	11	0.9	0.9
Cc1cc(Cl)ccc1OCCCC(=O)OCC(N)=O	-6	1	-7	1	1
CN1CCN(C(=S)Nc2ccc(S(N)(=O)=O)cc2)CC1	-6	0.9	-12	1	1
CC1CN(C(=O)/C=C/c2ccc([N+](=O)[O-])s2)CC(C)O1 (centres undefined)	82*	0.9	10	0.9	1.1
O=C(Cn1ncc(Cl)c(Cl)c1=O)N1CCN(S(=O)(=O)c2ccc3ccccc3c2)CC1	99*	0.7	-19	1	0.9
